Screens (PubChem BioAssay)
NPY-Y2 antag: blocks the human neuropeptide Y Y2 receptor | AID 793 | inhibition, % at 2.7 µM | NPY-Y2 expressing cells, antagonist mode | 140,000 compounds, 0.99% hits; in the data active = inhibition above about 17%;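 also: 0% = vehicle with agonist challenge and 100% = reference antagonist with challenge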
S1P4 ag: agonists of human S1P4 receptor; 220,000 compounds, 0.35% hits; S1P4-expressing cell line, agonist reporter assay; activation, % at 4.98 µM; O95977; AID 1509; in the data active = activation above about 11%;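 also: 0% = DMSO vehicle and 100% = reference agonist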
Target sequence (O95977 whole entry, looked up): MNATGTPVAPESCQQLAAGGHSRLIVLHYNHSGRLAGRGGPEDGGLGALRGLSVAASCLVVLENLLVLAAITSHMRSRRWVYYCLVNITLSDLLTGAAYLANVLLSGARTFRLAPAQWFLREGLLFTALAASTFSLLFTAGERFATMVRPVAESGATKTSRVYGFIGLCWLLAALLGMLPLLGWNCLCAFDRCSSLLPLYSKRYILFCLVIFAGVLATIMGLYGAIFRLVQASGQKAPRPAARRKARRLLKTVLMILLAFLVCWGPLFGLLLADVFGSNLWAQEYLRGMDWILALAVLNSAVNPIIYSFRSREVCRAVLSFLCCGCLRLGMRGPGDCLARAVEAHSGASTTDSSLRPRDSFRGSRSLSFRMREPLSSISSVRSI
S1P4 antag: human S1P4 receptor antagonism; 220,000 compounds, 0.26% hits; O95977; S1P4-expressing cells, antagonist mode, reporter read-out; AID 1510; inhibition, % at 4.98 µM; in the data active = inhibition above about 29%;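 also: 0% = wells stimulated with agonist and 100% = vehicle wells without agonist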
NPY-Y1 antag: blocks the human neuropeptide Y Y1 receptor; P25929; HEK293-CNG Y1 cells, membrane potential fluorescence; NPY at EC95, then isoproterenol; inhibition, % at 3.6 µM; 200,000 compounds, 1% hits;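 active = inhibition above the campaign mean inhibition of all tested compounds plus 3 SD, cut at about 20% in these data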;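 also: 0% = DMSO wells given NPY plus isoproterenol and 100% = isoproterenol alone without NPY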
Target sequence (P25929 whole entry, looked up): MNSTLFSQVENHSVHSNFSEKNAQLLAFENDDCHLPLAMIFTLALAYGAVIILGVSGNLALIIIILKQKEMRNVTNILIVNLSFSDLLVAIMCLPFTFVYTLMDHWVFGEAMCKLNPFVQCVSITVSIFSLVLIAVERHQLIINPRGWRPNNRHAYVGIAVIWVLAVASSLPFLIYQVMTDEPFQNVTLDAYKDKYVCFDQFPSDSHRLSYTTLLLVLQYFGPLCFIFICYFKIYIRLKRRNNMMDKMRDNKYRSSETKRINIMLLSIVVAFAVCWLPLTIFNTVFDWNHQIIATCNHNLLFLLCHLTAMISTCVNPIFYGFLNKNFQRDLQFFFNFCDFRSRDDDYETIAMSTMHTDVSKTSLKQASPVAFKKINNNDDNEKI
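Assay system: HEK293 Y1/CNG channel cell line; Doses: single compound dose of 3.6 µM, 0.4% DMSO; Timing: dye 3 h, compound 60 min room temperature, stimulation 45 min; Technique: Membrane-potential fluorescent dye readout; Measure: % inhibition of NPY effect.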
NPY-Y2 PAM-ag: potentiates or activates human NPY-Y2 receptor; cells expressing NPY-Y2, potentiator/agonist read-out; activation, % at 3.6 µM; 220,000 compounds, 0.45% hits; in the data active = activation above about 27%;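 also: cells stimulated with NPY near EC25 plus isoproterenol at EC100; 0% = vehicle plus submaximal agonist and 100% = vehicle plus saturating agonist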
NPY1 pot ag: potentiators or agonists of human neuropeptide Y receptor Y1; NPY-Y1 expressing cells, potentiator/agonist activation; 220,000 compounds, 0.37% hits; activation, % at 3.6 µM; P25929; in the data active = activation above about 33%, passing the limit was not always enough;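 also: cells stimulated with NPY at EC10 then isoproterenol at EC100; 0% = low agonist plus stimulus and 100% = saturating agonist plus stimulus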
NPY-Y1 antag ct: human NPY-Y1 antagonism in NPY-Y2 counter-screen; shares compounds with NPY-Y2 antag; cell-based NPY-Y1 antagonism counterscreen; inhibition, % at 3.6 µM; 710 compounds, 19% hits; AID 1256; in the data active = inhibition above about 20%;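 also: cells challenged with NPY then isoproterenol with cAMP sensed through a CNG channel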
NPY2 antag conf: confirmation of human neuropeptide Y receptor Y2 antagonists. shares compounds with NPY-Y2 antag. HEK293 NPY-Y2 CNG channel, membrane potential fluorescence. inhibition, % at 2.8 µM. 710 compounds, 32% hits. AID 1257;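 active = mean inhibition of triplicate wells above the hit cutoff set in the primary screen, cut at about 17% in these data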;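 also: 0% = DMSO with NPY challenge and 100% = BIIE0246 high control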
Active calls of the source: *; nt = no result shown. Hits are enriched below; roughly 2.4% of the tested compounds scored in any of these assays.

SMILES | NPY-Y2 antag | S1P4 ag | S1P4 antag | NPY-Y1 antag | NPY-Y2 PAM-ag | NPY1 pot ag | NPY-Y1 antag ct | NPY2 antag conf
COc1ccc2cc(C(=O)NCc3ccccc3)c(=Nc3ccc(C(=O)O)cc3)oc2c1 | nt | 1.7 | -6.1 | 3.4 | -6.0 | 6.2 | nt | nt
CCOc1ccc(NC(=O)c2ccccn2)cc1 | -1.5 | 0.6 | -16.4 | -4.1 | -12.9 | 8.0 | nt | nt
COC(=O)c1ccc(NC(C)=O)o1 | 2.3 | 1.3 | -10.2 | -1.7 | -11.6 | 4.3 | nt | nt
COc1ccccc1C/C(N)=N/OC(=O)COc1ccccc1C | 28.5* | -2.4 | -7.7 | 2.5 | -19.3 | -31.9 | 5.6 | 4.4
COc1ccccc1NC(=O)c1ccc(COc2ccc3c(c2)CCC3)cc1 | 22.5* | 0.6 | -4.3 | 3.7 | 3.3 | -8.4 | 4.1 | 16.0
CC1(C)CC2CC(C)(CN2C(=O)COc2cccc3ccccc23)C1 (centres undefined) | 17.3* | -1.2 | 2.5 | 6.1 | 14.2 | -7.6 | 5.1 | 5.9
CCn1ccnc1CN1CCc2c([nH]c3ccccc23)C1CC(C)C (centres undefined) | nt | 0.1 | 1.0 | 2.8 | -8.6 | 9.3 | nt | nt
COC(=O)c1c(C)oc2ccc(N(C(=O)c3ccncc3)S(=O)(=O)c3ccc4ccccc4c3)cc12 | 22.9* | 1.3 | -7.2 | 3.4 | -31.4 | -18.5 | 19.4 | 31.2*
CCc1ccccc1NC(=O)Nc1ccc(F)cc1F | nt | 1.2 | 1.7 | 1.8 | 0.4 | 7.3 | nt | nt
N#Cc1nc(COc2cccc(Cl)c2)oc1N1CCN(c2ccccc2)CC1 | 25.1* | -1.1 | -5.3 | 7.9 | -17.6 | -20.0 | 15.2 | 19.8*
COc1ccc(/C=N/NC(=O)c2nc(-c3ccccc3)cc(-c3ccccc3)n2)cc1 | 19.9* | -2.4 | 19.0 | 2.5 | -56.9 | -52.8 | 21.8* | 26.9*
Cc1ccc(C)c(NC(=O)c2cc(-c3cccnc3)nc3ccccc23)c1 | nt | 0.2 | 8.3 | 7.0 | 3.2 | 1.7 | nt | nt
O=C(N/N=C/c1ccccc1[N+](=O)[O-])C(=O)N1CCCC1 | nt | 3.0 | 6.4 | 0.8 | 4.2 | 1.0 | nt | nt
COC(=O)/C(=N/Nc1cccc(C)c1)N1CCCc2ccccc21 | 6.2 | 1.0 | -0.8 | 19.1 | -2.9 | -14.2 | nt | nt
O=P(CCCCCCCCCP(=O)(c1ccccc1)c1ccccc1)(c1ccccc1)c1ccccc1 | 18.1* | 0.6 | -13.3 | -6.9 | -15.6 | 27.3 | 1.9 | 111.0*
O=C(NC1CCCCC1)C(c1ccc(O)c(O)c1)N(C(=O)Cn1nnc2ccccc21)c1cccc(O)c1 (centres undefined) | nt | 0.0 | -49.8 | -0.2 | -17.6 | -8.7 | nt | nt
CN(C)CCCn1c(SCC(=O)N2c3ccccc3Sc3ccccc32)nc2ccccc2c1=O | 38.8* | 0.4 | -3.5 | 14.8 | -20.9 | -71.0 | 42.5* | 77.3*
O=C(COC(=O)C1COc2ccccc2O1)Nc1cccc(S(=O)(=O)N2CCCCC2)c1 (centres undefined) | nt | 1.4 | -17.8 | -0.5 | -17.3 | -2.5 | nt | nt
CC(C)CC(=O)NC(C)C(c1cccs1)N1CCOCC1 (centres undefined) | nt | 0.8 | -9.1 | nt | -11.8 | 5.7 | nt | nt
CCCCNC(=O)NS(=O)(=O)c1ccc(NC(=O)C(NC(N)=O)C(C)CC)cc1 (centres undefined) | nt | 1.3 | -21.8 | nt | -17.9 | 5.4 | nt | nt
Cc1nn(C(C)(C)C)c(OC(=O)c2ccc(Br)o2)c1Sc1ccccc1 | 18.0* | 1.8 | 7.7 | 6.2 | 9.9 | 7.8 | 5.4 | 16.2
Brc1ccc2c(c1)OCCOCCOc1cc(Br)ccc1OCCOCCOCCO2 | 23.8* | -1.9 | -6.6 | 18.5 | -4.5 | -16.4 | 19.1 | 15.1
CCNc1ccc2noc3c2c1C(=O)c1ccccc1-3 | 44.7* | 0.1 | -19.9 | 15.3 | 49.4* | 71.6* | 15.2 | 7.9
Cc1cc(=O)cc(C)n1-c1ccccc1N1CCOCC1 | 0.3 | 0.9 | -7.3 | -0.1 | -2.0 | 21.1 | nt | nt
COC(=O)c1ccc(C(=O)OC)c(-n2c(=O)c3ccccc3c3ccccc3c2=O)c1 | 18.7* | 2.4 | -16.9 | -0.3 | 11.5 | 22.5 | 7.6 | 15.6
SMILES | NPY-Y2 antag | S1P4 ag | S1P4 antag | NPY-Y1 antag | NPY-Y2 PAM-ag | NPY1 pot ag | NPY-Y1 antag ct | NPY2 antag conf
Cc1ccc(CNC(=O)CCC2CCCN(C(=O)CCC(F)(F)F)C2)o1 (centres undefined) | nt | 1.1 | -3.2 | 3.2 | 7.7 | 4.4 | nt | nt
Cc1ccnc(NS(=O)(=O)c2ccc(NC(=O)CSc3nc(-c4ccccc4)cc(=O)[nH]3)cc2)n1 | nt | 0.8 | 0.2 | -4.5 | -4.4 | -3.5 | nt | nt
CCC(C)(C(=O)NC1CCCCC1)N(Cc1cccs1)C(=O)CC1NC(=O)NC1=O (centres undefined) | 2.3 | 0.6 | 7.6 | -2.8 | -19.7 | -12.4 | nt | nt
CN=c1scc(C)n1/N=C/c1cc(Br)c(O)c(OC)c1 | nt | 1.8 | 1.0 | -3.4 | -1.5 | 1.7 | nt | nt
N#Cc1nc(COc2ccc(Cl)cc2)oc1N1CCCCCC1 | 17.2* | 1.9 | -7.1 | 12.4 | -19.0 | -41.6 | 18.7 | 17.7*
Cn1nc(C(F)(F)F)c(-c2ccc(F)cc2)c1NC(=O)c1cccnc1 | nt | 0.1 | 8.7 | nt | -10.3 | -5.8 | nt | nt
Cc1cc(=O)[nH]c(SCC(=O)NN(c2ccccc2)c2ccccc2)n1 | nt | -0.1 | -2.7 | nt | 17.1 | -1.2 | nt | nt
O=C(COc1ccccc1CNCc1ccccc1)Nc1ccccc1 | 20.9* | -0.1 | 4.2 | 18.9 | -31.1 | -36.4 | 13.8 | 25.3*
CCCCc1cc(O)c(CCCC)c(O)c1 | 20.6* | 2.0 | -4.7 | -6.4 | 14.4 | 19.4 | -1.1 | -3.6
Cc1ccc(OCCN2C(=O)S/C(=C\c3ccc(C)o3)C2=O)cc1 | 17.2* | 0.0 | -8.7 | 4.2 | -5.2 | -2.8 | 4.6 | 6.0
CCOc1ccc(C(CC(=O)O)NC(=O)c2sc3ccccc3c2Cl)cc1 (centres undefined) | 19.2* | 2.4 | 5.7 | 17.5 | -22.8 | -43.0 | 22.4* | 28.1*
Cc1ccc(C(=O)NC2c3ccccc3-c3ccccc32)cc1 | 19.1* | 1.1 | -15.4 | 16.4 | -6.6 | 5.0 | 11.6 | 10.8
CC(=O)c1cnn(-c2ccccc2)c1C | nt | 3.0 | -5.6 | 0.3 | 3.2 | 6.0 | nt | nt
Cc1ccc(S(=O)(=O)Nc2cccc3ncccc23)cc1 | nt | 1.0 | -14.4 | nt | -9.9 | 23.2 | nt | nt
O=C(COC(=O)C1CC1)NC(=O)NCc1ccccc1 | nt | -0.8 | 11.3 | 4.7 | -0.7 | 13.5 | nt | nt
Cc1ccc(CCNC(=O)CN2C(=O)COc3ccccc32)cc1 | 6.0 | -1.1 | -2.2 | -7.5 | 21.0 | 7.7 | nt | nt
Cc1n[nH]c(=S)n1/N=C/c1ccccc1OCc1ccc(Cl)cc1Cl | 17.2* | 0.6 | 3.2 | -1.4 | -10.6 | -16.1 | 27.4* | 54.3*
COc1ccc(C(=O)C2CCCN(Cc3cccn3-c3nccs3)C2)cc1OC (centres undefined) | nt | -0.6 | 15.5 | nt | -14.6 | -17.8 | nt | nt
